Assay results published in ChEMBL document CHEMBL4411315, “Discovery of Novel Dual Histone Deacetylase and Mammalian Target of Rapamycin Target Inhibitors as a Promising Strategy for Cancer Therapy” (J Med Chem, 2019).

Experiments:
[1] = test system: HCT-116; test: Antiproliferative activity against human HCT116 cells at 5 uM after 72 hrs by MTT assay relative to control; format: functional; settings: HCT-116, 72 h
In short: (§1)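 HCT116 cells were grown in DMEM and Ramos cells in RPMI 1640, each with 10% FBS and penicillin/streptomycin, at 37 °C in 5% CO2. Log-phase cells were seeded at 10000-15000 per well and dosed after 24 h at 5 or 0.5 μM for 72 h. MTT was added for 1-3 h, followed by 20% SDS overnight, and A570 was read. Percent inhibition is relative to untreated control, as the mean of at least two experiments.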

[2] = test system: HCT-116; test: Antiproliferative activity against human HCT116 cells at 0.5 uM after 72 hrs by MTT assay relative to control; format: functional; settings: HCT-116, 72 h; in short: as §1
[3] = test system: Ramos; test: Antiproliferative activity against human Ramos cells at 5 uM after 72 hrs by MTT assay relative to control; format: functional; in short: as §1
[4] = test system: Ramos; test: Antiproliferative activity against human Ramos cells at 0.5 uM after 72 hrs by MTT assay relative to control; format: functional; in short: as §1
[5] = biological target: PI3-kinase p110-alpha/p85-alpha (Homo sapiens) (UniProt P27986+P42336); test: Inhibition of recombinant human full length N-terminal His-tagged/untagged p110alpha/p85alpha expressed in baculovirus expression system at 500 nM using PIP2 as substrate after 1 hr by Kinase-Glo reagent-based assay relative to control
[6] = biological target: Serine/threonine-protein kinase mTOR (Homo sapiens, UniProt P42345); test: Inhibition of recombinant N-terminal FLAG-tagged human mTOR (1362 to end residues) at 500 nM using ULight-4E-BP1 (Thr37/46) peptide as substrate after 1 hr by fluorescence assay relative to control
[7] = test system: HCT-116; test: Antiproliferative activity against human HCT116 cells after 72 hrs by MTT assay; format: functional, cell-based; settings: HCT-116, 72 h
[8] = test system: Raji; test: Antiproliferative activity against human Raji cells after 72 hrs by MTT assay; format: functional, cell-based
In short: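 Log-phase cells were plated at 10000-15000 per well and exposed to serial concentrations after 24 h for 72 h. Read-out was MTT for 1-3 h, then 20% SDS overnight and absorbance at 570 nm. IC50 was calculated from growth versus untreated control, as mean ± SEM of at least three independent experiments.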

[9] = test system: MM1.S; test: Antiproliferative activity against human MM1S cells after 72 hrs by MTT assay; format: functional, cell-based
[10] = test system: MCF7; test: Antiproliferative activity against human MCF7 cells after 72 hrs by MTT assay; format: functional, cell-based; settings: MCF7, 72 h
[11] = test system: MV4-11; test: Antiproliferative activity against human MV4-11 cells after 72 hrs by MTT assay; format: functional, cell-based; settings: MV4-11, 72 h
[12] = test system: OCI-AML2; test: Antiproliferative activity against human OCI-AML2 cells after 72 hrs by MTT assay; format: functional, cell-based; settings: OCI-AML2, 72 h
[13] = test system: OCI-AML-3; test: Antiproliferative activity against human OCI-AML3 cells after 72 hrs by MTT assay; format: functional, cell-based; settings: OCI-AML-3, 72 h

SMILES	inhibition at 5 µM [1] [%]	inhibition at 0.5 µM [2] [%]	inhibition at 5 µM [3] [%]	inhibition at 0.5 µM [4] [%]	inhibition [5] [%]	inhibition [6] [%]	IC50 [7] [nM]	IC50 [8] [nM]	IC50 [9] [nM]	IC50 [10] [nM]	IC50 [11] [nM]	IC50 [12] [nM]	IC50 [13] [nM]
O=C(CCCCCCCn1ncc2c(N3CCOCC3)nc(N3CCOCC3)nc21)NO	71.8	13.8	99.1	26.9	-1.2	4.4							
CCCNC(=O)Nc1ccc(-c2nc(N3CCOCC3)c3cnn(CCCCCCC(=O)NO)c3n2)cc1							104	42.5	83.4				
CN1CCN(c2nc(N3CCOCC3)c3cnn(CCCCCC(=O)NO)c3n2)CC1	56.9	10.2	99.5	91.2	1.5	-1.7							
COc1ccc(-c2nc(N3CCOCC3)c3cnn(CCCCCCC(=O)NO)c3n2)cc1					-1	38	38	29.3	354	70.6			
O=C(CCCCCCn1ncc2c(N3CCOCC3)nc(-c3ccc(NC(=O)N4CCSCC4)cc3)nc21)NO							68	148	39.2		13.9	16.9	15
Nc1ccc(-c2nc(N3CCOCC3)c3cnn(CCCCCCC(=O)NO)c3n2)cn1					1.9	35	61.3	7.1	8.4	163			
O=C(CCCCCCn1ncc2c(N3CCOCC3)nc(-c3ccc(NC(=O)NCCO)cc3)nc21)NO							57.2	61.1	60.3				
Cc1ccc(NC(=O)Nc2ccc(-c3nc(N4CCOCC4)c4cnn(CCCCCCC(=O)NO)c4n3)cc2)cc1							26.1	22.1	24.7				
O=C(CCCCCCn1ncc2c(N3CCOCC3)nc(N3CCOCC3)nc21)NO	95.2	92.9	97.4	91	4.5	2.2	89.9	159	192	372			
O=C(CCCCCn1ncc2c(N3CCOCC3)nc(N3CCOCC3)nc21)NO	92.1	62.4	94.6	69.2	1	-4.2							
O=C(CCCCCCn1ncc2c(N3CCOCC3)nc(-c3ccsc3)nc21)NO					9.7	55	72.8	14.6	35.6	202			
CNC(=O)Nc1ccc(-c2nc(N3CCOCC3)c3cnn(CCCCCCC(=O)NO)c3n2)cc1							51.6	3.5	13.4				
O=C(CCCCCCn1ncc2c(N3CCOCC3)nc(-c3ccc(NC(=O)N4CCOCC4)cc3)nc21)NO							100	14.6	27.8		12.6	29	30.1
CCCCNC(=O)Nc1ccc(-c2nc(N3CCOCC3)c3cnn(CCCCCCC(=O)NO)c3n2)cc1							33.9	19.1	15.3		18.3	9.71	8.79
CC(O)CNC(=O)Nc1ccc(-c2nc(N3CCOCC3)c3cnn(CCCCCCC(=O)NO)c3n2)cc1 (stereo unspecified)							441	153	305				
Nc1ncc(-c2nc(N3CCOCC3)c3cnn(CCCCCCC(=O)NO)c3n2)cn1					1.2	40	163	31.7	32.6	221			
CCNC(=O)Nc1ccc(-c2nc(N3CCOCC3)c3cnn(CCCCCCC(=O)NO)c3n2)cc1							61.9	19.7	11.8		10.4	18.4	16.3
